Results from PMC3873233 (Diabetes, Metabolic Syndrome and Obesity: Targets and …, 2013).

How the values were obtained:
[1] = Pharmacokinetics in DIO mice; assay type: in vivo, mouse
[2] = test system: DIO male Golden Syrian hamsters; assay: Plasma lipid parameters in high fat-fed DIO hamsters, experiment C; assay type: in vivo, hamster; conditions: end of treatment week 5, 6 mg/kg intraperitoneal
[3] = test system: high-fat DIO C57bl/6J mice; assay: Glycemic control; assay type: in vivo, mouse; conditions: 4 weeks of treatment, 9 mg/kg oral once daily
In short: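 DIO C57bl/6J males on 45% kcal-fat diet for 8±2 weeks before study, diet continued. Oral dosing once daily for 4 weeks in 0.5% w/v Tween-80 + 0.5% w/v Na-CMC in water. OGTT: 6 h fast, dose, 0-min sample 15 min later, glucose 2 g/kg, tail-snip samples at 15–120 min. K-EDTA plasma; glucose by autoanalyzer, fasting insulin by rat/mouse ELISA.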

[4] = test system: DIO male Golden Syrian hamsters; assay: Oral glucose tolerance test in DIO hamsters; assay type: in vivo, hamster; conditions: TRC210258 6 mg/kg intraperitoneal, sitagliptin 3 mg/kg oral
In short: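 Hamsters made obese on 45% kcal-fat diet for 8±2 weeks. Double-dummy dosing: i.p. vehicle 0.9% Na-CMC + 0.1% Tween-80 in PBS pH 7.4, oral vehicle 0.5% Tween-80 + 0.5% Na-CMC in water. Oral glucose tolerance test done during treatment. Retro-orbital sampling under mild anaesthesia into K-EDTA. Plasma glucose by autoanalyzer; insulin by hamster-specific ELISA.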

[5] = target: T1, human TGR5 receptor (Homo sapiens, UniProt Q8TDU6); assay type: cell-based
T1 sequence (Q8TDU6 1-330): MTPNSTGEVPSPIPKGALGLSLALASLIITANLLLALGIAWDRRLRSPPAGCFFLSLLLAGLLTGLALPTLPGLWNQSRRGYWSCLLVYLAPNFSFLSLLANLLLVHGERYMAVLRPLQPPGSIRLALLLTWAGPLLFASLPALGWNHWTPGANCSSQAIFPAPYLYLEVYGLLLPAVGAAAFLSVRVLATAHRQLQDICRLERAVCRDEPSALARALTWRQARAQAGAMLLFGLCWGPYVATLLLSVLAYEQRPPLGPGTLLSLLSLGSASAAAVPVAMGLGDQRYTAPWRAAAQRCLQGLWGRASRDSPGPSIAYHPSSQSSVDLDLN

[6] = test system: DIO male Golden Syrian hamsters; assay: Oral fat tolerance test; assay type: in vivo, hamster; conditions: week 4, 6 mg/kg intraperitoneal
In short: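 Male Golden Syrian hamsters fed 45% kcal-fat diet for 8±2 weeks. Test compound given i.p. in 0.9% Na-CMC + 0.1% Tween-80 in PBS pH 7.4, with oral vehicle dummy. At end of week 4: 6 h fast, pre-load sample, oral olive oil 5 mL/kg, samples at 60–240 min. Retro-orbital bleeds under mild anaesthesia; K-EDTA plasma triglyceride by autoanalyzer.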

[7] = Pharmacokinetics in DIO hamsters; assay type: in vivo, hamster
[8] = test system: NCI-H716 human enteroendocrine cell line; assay: TGR5-mediated GLP1 secretion; assay type: cell-based; conditions: NCI-H716 cells, 1 hour, in presence of 0.05% sitagliptin; versus vehicle
In short: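 NCI-H716 human enteroendocrine cells exposed 1 h to vehicle, test compound or lithocholic acid (positive control), with 0.05% DPP-4 inhibitor sitagliptin present. Active GLP1 in culture supernatant measured by ELISA, expressed in pM. Two experiments, each in duplicate, averaged.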

[9] = DIO mice, 9 mg/kg orally, mean ± standard deviation
[10] = DIO hamsters, 6 mg/kg intraperitoneally, mean ± standard deviation

SMILES: CN(C(=O)c1c(Oc2ccc(F)cc2)nc2ncccn12)c1ccc(Cl)cc1 [TRC210258, N-(4-chlorophenyl)-2-(4-fluorophenoxy)-N-methylimidazo [1,2-a] pyrimidine-3-carboxamide]
- Cmax ([1]; C57bl/6J, mouse, plasma, po, 9 mg/kg): 59.4 ± 22.2 ng/mL
- AUClast [1, 9]: 525.7 ± 127.0 ng·h/mL
- Tmax [1, 9]: 2.25 ± 1.25 h
- improvement (reduction) in LDL cholesterol vs vehicle control [2]: 26.2%
- improvement (reduction) in non-HDL cholesterol vs vehicle control [2]: 32%
- improvement (reduction) in total cholesterol vs vehicle control [2]: 25.4%
- improvement (reduction) in triglycerides vs vehicle control [2]: 28.3%
- Homeostasis Model of Assessment-Insulin Resistance (HOMA-IR) [3]: trend toward amelioration
- AUC(0–120 min) for insulin in oral glucose tolerance test [4]: higher
- EC50 [5]: 221 nM
- time taken to reach peak plasma triglyceride levels after oral fat loading [6]: 120 min
- AUClast [7, 10]: 726.2 ± 223.8 ng·h/mL
- Tmax [7, 10]: 1.5 ± 0.71 h
- Cmax ([7]; Golden Syrian, hamster, plasma, ip, 6 mg/kg): 78.7 ± 31.8 ng/mL
- oral bioavailability in hamsters compared with mice ([7]; hamster, oral): lower oral bioavailability
- GLP1 secretion [8]: significant induction of GLP1 secretion

SMILES: N[C@@H](CC(=O)N1CCn2c(nnc2C(F)(F)F)C1)Cc1cc(F)c(F)cc1F [sitagliptin, reference compound]
- AUC(0–120 min) for insulin in oral glucose tolerance test [4]: higher
